According to ChEMBL document CHEMBL5131404, “Lipophilic quinolone derivatives: Synthesis and in vitro antibacterial evaluation” (2022):
Values after ≈ are worked out from the molar mass of the structure shown.

Columns and labels:
Type in all cases: functional
[1] = test system: Staphylococcus aureus; assay: Antibacterial activity against methicillin-resistant Staphylococcus aureus 197
Method in brief: (§1)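 Strains grown on Mueller-Hinton agar. MIC by broth microdilution following CLSI guidelines, taken as the lowest concentration inhibiting bacterial growth. Determined at least three times in independent experiments.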

[2] = test system: Acinetobacter baumannii; assay: Antibacterial activity against Acinetobacter baumannii ATCC 19606
Method in brief: (§2)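 Broth microdilution MIC following CLSI guidelines. Strains were grown on Mueller-Hinton agar beforehand. The MIC is the lowest compound concentration that inhibits bacterial growth, determined at least three times in independent experiments.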

[3] = test system: Acinetobacter baumannii; assay: Antibacterial activity against Acinetobacter baumannii 139; method in brief: as §2
[4] = test system: Acinetobacter baumannii; assay: Antibacterial activity against Acinetobacter baumannii 140; method in brief: as §2
[5] = test system: Escherichia coli; assay: Antibacterial activity against Escherichia coli 203; method in brief: as §2
[6] = test system: Neisseria gonorrhoeae; assay: Antibacterial activity against Neisseria gonorrhoeae ATCC 19424
Method in brief: (§3)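 Agar dilution MIC. Strains were cultured on GC agar with 2% v/v Vitox and 1% haemoglobin. Suspensions of 10^5 CFU/mL were spotted in duplicate onto the same supplemented GC agar containing various compound concentrations, then incubated 24-48 h at 37°C in 5% CO2. The MIC is the lowest concentration inhibiting growth, from at least three independent experiments.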

[7] = test system: Pseudomonas aeruginosa; assay: Antibacterial activity against Pseudomonas aeruginosa 142; method in brief: as §2
[8] = test system: Pseudomonas aeruginosa; assay: Antibacterial activity against Pseudomonas aeruginosa 143; method in brief: as §2
[9] = test system: Staphylococcus aureus; assay: Antibacterial activity against Staphylococcus aureus ATCC 29213; method in brief: as §2
[10] = test system: Staphylococcus aureus; assay: Antibacterial activity against methicillin-resistant Staphylococcus aureus 196; method in brief: as §1
[11] = test system: Neisseria gonorrhoeae; assay: Antibacterial activity against Neisseria gonorrhoeae WHO K; method in brief: as §3
[12] = test system: Neisseria gonorrhoeae; assay: Antibacterial activity against Neisseria gonorrhoeae WHO G; method in brief: as §3
[13] = test system: Neisseria gonorrhoeae; assay: Antibacterial activity against Neisseria gonorrhoeae Barla194; method in brief: as §3
[14] = test system: Neisseria gonorrhoeae; assay: Antibacterial activity against Neisseria gonorrhoeae WHO Q; method in brief: as §3
[15] = test system: Neisseria gonorrhoeae; assay: Antibacterial activity against Neisseria gonorrhoeae WHO O; method in brief: as §3
[16] = test system: Neisseria gonorrhoeae; assay: Antibacterial activity against Neisseria gonorrhoeae WHO M
Method in brief: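 Agar dilution on GC agar base with 2% v/v Vitox and 1% haemoglobin containing graded compound concentrations. Suspensions at 10^5 CFU/mL spotted in duplicate. Incubation 24-48h, 37°C, 5% CO2. MIC taken as the lowest concentration inhibiting growth, determined at least three times in independent experiments.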

[17] = test system: Neisseria gonorrhoeae; assay: Antibacterial activity against Neisseria gonorrhoeae WHO E; method in brief: as §3
[18] = test system: Neisseria gonorrhoeae; assay: Antibacterial activity against Neisseria gonorrhoeae WHO C; method in brief: as §3
[19] = test system: Neisseria gonorrhoeae; assay: Antibacterial activity against Neisseria gonorrhoeae WHO B; method in brief: as §3
[20] = test system: Neisseria gonorrhoeae; assay: Antibacterial activity against Neisseria gonorrhoeae WHO A; method in brief: as §3
[21] = test system: Neisseria gonorrhoeae; assay: Antibacterial activity against Neisseria gonorrhoeae WHO Z; method in brief: as §3
[22] = test system: Escherichia coli; assay: Antibacterial activity against Escherichia coli ATCC 35218; method in brief: as §2
[23] = test system: Escherichia coli; assay: Antibacterial activity against Escherichia coli 202; method in brief: as §2
[24] = test system: Pseudomonas aeruginosa; assay: Antibacterial activity against Pseudomonas aeruginosa ATCC 27853; method in brief: as §2
[25] = test system: Streptococcus pneumoniae; assay: Antibacterial activity against Streptococcus pneumoniae ATCC 49169; method in brief: as §2

Row | SMILES | MIC [1] [µg/mL] | MIC [2] [µg/mL] | MIC [3] [µg/mL] | MIC [4] [µg/mL] | MIC [5] [µg/mL] | MIC [6] [µg/mL] | MIC [7] [µg/mL] | MIC [8] [µg/mL] | MIC [9] [µg/mL] | MIC [10] [µg/mL] | MIC [11] [µg/mL] | MIC [12] [µg/mL] | MIC [13] [µg/mL] | MIC [14] [µg/mL] | MIC [15] [µg/mL] | MIC [16] [µg/mL] | MIC [22] [µg/mL] | MIC [23] [µg/mL] | MIC [24] [µg/mL] | MIC [25] [µg/mL] | further results
1 | O=C(O)c1cn(C2CC2)c2cc(N3CCNCC3)c(F)cc2c1=O [CIPROFLOXACIN] | > 32 | 0.5 (≈ 1.51 µM) | > 32 | > 32 | > 32 | 0.004 (≈ 0.0121 µM) | > 32 | > 32 | 0.25 (≈ 0.754 µM) | > 32 | ≥ 32 | 0.125 (≈ 0.377 µM) | 32 (≈ 96.6 µM) | 0.008 (≈ 0.0241 µM) | 0.004 (≈ 0.0121 µM) | 2 (≈ 6.04 µM) | – | – | – | – | MIC [17]: 0.002 µg/mL (≈ 0.00604 µM); MIC [18]: 0.004 µg/mL (≈ 0.0121 µM); MIC [19]: 0.008 µg/mL (≈ 0.0241 µM); MIC [20]: 0.002 µg/mL (≈ 0.00604 µM); MIC [21]: > 32 µg/mL
2 | CCCCCCCCCCCCCCN1CCN(c2c(F)cc3c(=O)c(C(=O)O)cn(C4CC4)c3c2OC)CC1 | > 64 | 64 (≈ 115 µM) | ≥ 64 | ≥ 64 | > 64 | 0.12 (≈ 0.215 µM) | > 64 | > 64 | 32 (≈ 57.4 µM) | > 64 | – | – | – | – | – | – | 32 (≈ 57.4 µM) | 64 (≈ 115 µM) | > 64 | 8 (≈ 14.3 µM) | –
3 | COc1c(N2C[C@@H]3CCCN[C@@H]3C2)c(F)cc2c(=O)c(C(=O)O)cn(C3CC3)c12 [MOXIFLOXACIN] | 1 (≈ 2.49 µM) | 0.25 (≈ 0.623 µM) | 2 (≈ 4.98 µM) | 4 (≈ 9.96 µM) | – | 0.06 (≈ 0.149 µM) | 8 (≈ 19.9 µM) | 16 (≈ 39.9 µM) | 0.06 (≈ 0.149 µM) | 0.5 (≈ 1.25 µM) | 2 (≈ 4.98 µM) | 0.03 (≈ 0.0747 µM) | 16 (≈ 39.9 µM) | 0.016 (≈ 0.0399 µM) | 0.016 (≈ 0.0399 µM) | 2 (≈ 4.98 µM) | – | 0.5 (≈ 1.25 µM) | 1 (≈ 2.49 µM) | 0.06 (≈ 0.149 µM) | MIC [17]: 0.004 µg/mL (≈ 0.00996 µM); MIC [18]: 0.016 µg/mL (≈ 0.0399 µM); MIC [19]: 0.008 µg/mL (≈ 0.0199 µM); MIC [20]: 0.004 µg/mL (≈ 0.00996 µM); MIC [21]: 2 µg/mL (≈ 4.98 µM)
4 | CCCCC(CC)CN1CCN(c2c(F)cc3c(=O)c(C(=O)O)cn(C4CC4)c3c2OC)CC1 (stereo unspecified) | – | – | – | – | – | > 32 | – | – | 32 (≈ 67.6 µM) | – | – | – | – | – | – | – | ≥ 64 | – | – | 2 (≈ 4.22 µM) | –
5 | CCCCCCCCCCCCN1CCN(c2c(F)cc3c(=O)c(C(=O)O)cn(C4CC4)c3c2OC)CC1 | ≥ 64 | 64 (≈ 121 µM) | ≥ 64 | 64 (≈ 121 µM) | > 64 | 0.12 (≈ 0.227 µM) | > 64 | > 64 | 32 (≈ 60.4 µM) | ≥ 64 | – | – | – | – | – | – | 64 (≈ 121 µM) | 32 (≈ 60.4 µM) | > 64 | 4 (≈ 7.55 µM) | –
6 | CCCCCCCCCCN1CCN(c2c(F)cc3c(=O)c(C(=O)O)cn(C4CC4)c3c2OC)CC1 | > 64 | 64 (≈ 128 µM) | ≥ 64 | 64 (≈ 128 µM) | > 64 | 0.12 (≈ 0.239 µM) | > 64 | > 64 | 32 (≈ 63.8 µM) | ≥ 64 | 256 (≈ 510 µM) | 8 (≈ 15.9 µM) | 256 (≈ 510 µM) | 2 (≈ 3.99 µM) | 1 (≈ 1.99 µM) | ≥ 64 | ≥ 32 | ≥ 64 | > 64 | > 64 | MIC [17]: 0.25 µg/mL (≈ 0.498 µM); MIC [18]: 1 µg/mL (≈ 1.99 µM); MIC [19]: 1 µg/mL (≈ 1.99 µM); MIC [20]: 0.5 µg/mL (≈ 0.997 µM); MIC [21]: ≥ 64 µg/mL
7 | CCCCCCCN1CCN(c2c(F)cc3c(=O)c(C(=O)O)cn(C4CC4)c3c2OC)CC1 | 8 (≈ 17.4 µM) | 8 (≈ 17.4 µM) | 4 (≈ 8.7 µM) | 64 (≈ 139 µM) | > 64 | 0.25 (≈ 0.544 µM) | > 64 | > 64 | 1 (≈ 2.18 µM) | 2 (≈ 4.35 µM) | – | – | – | – | – | – | 1 (≈ 2.18 µM) | 2 (≈ 4.35 µM) | 64 (≈ 139 µM) | 4 (≈ 8.7 µM) | –
8 | CCCCCCCCN1CCN(c2c(F)cc3c(=O)c(C(=O)O)cn(C4CC4)c3c2OC)CC1 | 8 (≈ 16.9 µM) | 16 (≈ 33.8 µM) | 16 (≈ 33.8 µM) | 64 (≈ 135 µM) | > 64 | 0.25 (≈ 0.528 µM) | > 64 | > 64 | 4 (≈ 8.45 µM) | 4 (≈ 8.45 µM) | 256 (≈ 541 µM) | 0.25 (≈ 0.528 µM) | 128 (≈ 270 µM) | 0.5 (≈ 1.06 µM) | 0.03 (≈ 0.0633 µM) | 16 (≈ 33.8 µM) | ≥ 64 | 2 (≈ 4.22 µM) | > 64 | 32 (≈ 67.6 µM) | MIC [17]: 0.03 µg/mL (≈ 0.0633 µM); MIC [18]: 0.5 µg/mL (≈ 1.06 µM); MIC [19]: 0.12 µg/mL (≈ 0.253 µM); MIC [20]: 0.03 µg/mL (≈ 0.0633 µM); MIC [21]: > 32 µg/mL
9 | CCCCCCCCCCCN1CCN(c2c(F)cc3c(=O)c(C(=O)O)cn(C4CC4)c3c2OC)CC1 | ≥ 64 | 64 (≈ 124 µM) | ≥ 64 | 64 (≈ 124 µM) | > 64 | 0.5 (≈ 0.97 µM) | > 64 | > 64 | 32 (≈ 62.1 µM) | 64 (≈ 124 µM) | – | – | – | – | – | – | 16 (≈ 31 µM) | ≥ 64 | > 64 | 8 (≈ 15.5 µM) | –
10 | CCOCCOCCN1CCN(c2c(F)cc3c(=O)c(C(=O)O)cn(C4CC4)c3c2OC)CC1 | – | – | – | – | – | 2 (≈ 4.19 µM) | – | – | 0.5 (≈ 1.05 µM) | – | – | – | – | – | – | – | 0.5 (≈ 1.05 µM) | – | – | 1 (≈ 2.09 µM) | –
11 | CCCCCCCC(=O)N1CCN(c2c(F)cc3c(=O)c(C(=O)O)cn(C4CC4)c3c2OC)CC1 | – | – | – | – | – | 1 (≈ 2.05 µM) | – | – | 1 (≈ 2.05 µM) | – | – | – | – | – | – | – | ≥ 64 | – | – | 0.5 (≈ 1.03 µM) | –
12 | CCCCCCCCCN1CCN(c2c(F)cc3c(=O)c(C(=O)O)cn(C4CC4)c3c2OC)CC1 | > 64 | 64 (≈ 131 µM) | 64 (≈ 131 µM) | 64 (≈ 131 µM) | > 64 | 0.25 (≈ 0.513 µM) | ≥ 64 | ≥ 64 | 8 (≈ 16.4 µM) | ≥ 64 | – | – | – | – | – | – | 8 (≈ 16.4 µM) | 8 (≈ 16.4 µM) | > 64 | 2 (≈ 4.1 µM) | –
